Experimental data as given in ChEMBL document CHEMBL1131610, “3-Deoxy-D-myo-inositol 1-phosphate, 1-phosphonate, and ether lipid analogues as inhibitors of phosphatidylinositol-3-kinase signaling and cancer cell growth” (J Med Chem, 1998).

Tests used:
[1] = tested on: HT-29; test: Inhibition of HT-29 colon carcinoma cell proliferation after continuous 7-day exposure; assay type: functional, cell-based; conditions: Homo sapiens, HT-29, 168 h
In short: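 HT-29 colon carcinoma cells were grown as colonies in soft agarose with continuous 7-day drug exposure, and inhibition of colony formation was scored.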

[2] = tested on: Mus musculus; test: In vivo antitumor activity in mice implanted subcutaneously with 10^7 HT-29 human colon adenocarcinoma cells at a dose of 100 mg/kg (qd 4-7), injected intraperitoneally and evaluated for %T/C; assay type: functional
In short: (§1)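 scid mice were implanted subcutaneously with 10⁷ HT-29 human colon adenocarcinoma cells, 8 mice per group. Beginning 4 days after inoculation, each mouse got 4 daily intraperitoneal injections (days 4–7) of compound suspended in 3% EtOH, 3% Tween 20, 0.9% NaCl. Tumor volume was measured with calipers on day 10 and reported as mean with SE. T/C (%) is treated versus control volume, and significance was tested by Student's test.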

[3] = tested on: Mus musculus; test: In vivo antitumor activity in mice implanted with human colon adenocarcinoma cells at a dose of 50 mg/kg (qd 4-7), injected intraperitoneally and evaluated for tumor volume on day 10; assay type: functional; conditions: route intraperitoneal; in short: as §1
[4] = tested on: Mus musculus; test: In vivo antitumor activity in mice implanted with human colon adenocarcinoma cells at a dose of 150 mg/kg (qd 4-7), injected intraperitoneally and evaluated for tumor volume on day 10; assay type: functional; conditions: route intraperitoneal; in short: as §1
[5] = tested on: Mus musculus; test: In vivo antitumor activity in mice implanted with human colon adenocarcinoma cells at a dose of 150 mg/kg (qd 4-7), injected intraperitoneally and evaluated for %T/C; assay type: functional; conditions: route intraperitoneal; in short: as §1
[6] = tested on: Mus musculus; test: In vivo antitumor activity in mice implanted with human colon adenocarcinoma cells at a dose of 100 mg/kg (qd 4-7), injected intraperitoneally and evaluated for tumor volume on day 10; assay type: functional; conditions: route intraperitoneal; in short: as §1
[7] = tested on: Mus musculus; test: In vivo antitumor activity in mice implanted subcutaneously with 10^7 HT-29 human colon adenocarcinoma cells at a dose of 50 mg/kg (qd 4-7), injected intraperitoneally and evaluated for %T/C.; assay type: functional; in short: as §1
[8] = Inhibition of bovine brain Phosphatidylinositol 3-kinase; design: species or system Bos taurus
[9] = In vivo antitumor activity in mice implanted with human colon adenocarcinoma cells at a dose of 500 mg/kg (qd 4-7), injected intraperitoneally and evaluated for tumor volume on day 10; Lethal; assay type: organism-based; design: dose 500 mg/kg, route intraperitoneal; conditions: mouse, ip
[10] = tested on: Mus musculus; test: In vivo antitumor activity in mice implanted with human colon adenocarcinoma cells at a dose of 250 mg/kg (qd 4-7), injected intraperitoneally and evaluated for tumor volume on day 10; assay type: functional; conditions: route intraperitoneal; in short: as §1
[11] = tested on: Mus musculus; test: In vivo antitumor activity in mice implanted subcutaneously with HT-29 human colon adenocarcinoma cells at a dose of 250 mg/kg (qd 4-7), injected intraperitoneally and evaluated for %T/C; assay type: functional; in short: as §1
[12] = tested on: Phosphoinositide specific phospholipase C (Bos taurus); test: In vitro inhibitory activity against bovine Phosphoinositide specific phospholipase C (PI-PLC); N/A= not active, with <20% inhibition at 100 uM
[13] = Inhibition of bovine brain Phosphatidylinositol 3-kinase (inactive); design: species or system Bos taurus

CCCCCCCCCCCCCCCCCCOC[C@H](COP(=O)(O)O[C@H]1[C@@H](O)[C@@H](O)[C@H](O)C[C@H]1O)OC
IC50 [1]: 2.1 µM | T/C [2]: 118% | Tumor volume [3]: 0.28 cm*3 | Tumor volume [4]: 0.09 cm*3 | T/C [5]: 33.3% | Tumor volume [6]: 0.32 cm*3 | T/C [7]: 103.7% | IC50 [8]: 2.5 µM

CCCCCCCCCCCCCCCC(=O)OC[C@H](COP(=O)(O)O[C@H]1[C@@H](O)[C@@H](O)[C@H](O)C[C@H]1O)OC(=O)CCCCCCCCCCCCCCC
IC50 [1]: 35 µM | Tumor volume [9]: Lethal | Tumor volume [10]: 0.3 cm*3 | T/C [11]: 111.1% | IC50 [8]: > 250 µM

CCCCCCCCCCCCCCCC(=O)OC[C@H](CCP(=O)(O)O[C@H]1[C@@H](O)[C@@H](O)[C@H](O)C[C@H]1O)OC(=O)CCCCCCCCCCCCCCC
IC50 [1]: 10 µM | IC50 [12]: Not Active | IC50 [13]: Not Active

CCCCCCCCCCCCCCCC(=O)OC[C@H](COP(=O)(O)O[C@@H]1[C@H](O)[C@@H](F)[C@@H](O)[C@H](O)[C@@H]1O)OC(=O)CCCCCCCCCCCCCCC
IC50 [1]: 37 µM | IC50 [8]: 30 µM

CCCCCCCCCCCCCCCCCCOC[C@H](CCP(=O)(O)O[C@H]1[C@@H](O)[C@@H](O)[C@H](O)C[C@H]1O)OC
IC50 [1]: 45 µM | IC50 [8]: 5.3 µM
